Common to all, as to format: functional, cell-based
The test system of assay [1] is BV-173. As to the kind of experiment: Cytotoxicity against human BV173 cells after 72 hrs by MTT assay. The conditions noted are these: BV-173, 72 h. The method in brief:
(§1)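 Suspension cultures (BV-173 pre-B-cell leukemia or K-562 chronic myeloid leukemia, from DSMZ) kept in log phase in RPMI-1640 with 10% FBS and 2 mM L-glutamine, 37 °C, humidified 5% CO2. Compounds dissolved in DMSO and diluted in RPMI-1640, final DMSO at most 0.5%. Exposure 72 h, MTT-dye reduction read-out. Six wells per concentration, experiments in triplicate, IC50 from concentration-response fits.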

Assay [2] has as its system K562. As to the kind of experiment: Cytotoxicity against human K562 cells after 72 hrs by MTT assay. To be noted: K562, 72 h. In outline:
as §1

The test system of assay [3] is BV-173. Kind of assay: Induction of apoptosis in BV173 cells assessed as DNA fragmentation at 2.5 uM after 24hrs. To be noted: Homo sapiens. The method in brief: (§2)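 Apoptosis assay: exponentially growing BV-173 cells, 1 × 10⁶, exposed 24 h to compound or etoposide, with solvent-treated cells as controls. DNA was extracted from the cytosolic fraction and examined for fragmentation as laddering beside a DNA-laddering marker.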

Assay [4] concerns BV-173. Kind of assay: Induction of apoptosis in BV173 cells assessed as DNA fragmentation at 0.25 uM after 24hrs. The conditions noted are these: Homo sapiens, 2.5 uM, in the assay text read “2.5 uM” for “0.25 uM”. In outline:
as §2

The values below come from ChEMBL document CHEMBL1139952, “Cytotoxic Mannich bases of 6-(3-aryl-2-propenoyl)-2(3H)-benzoxazolones” (Eur J Med Chem, 2007).

Active and inactive are the calls of the source. The calls are words filed in the database; no cut-off is given here.

For `COc1ccc(/C=C/C(=O)c2ccc3c(c2)oc(=O)n3CN(C)C)cc1`, the midpoint of inhibition in assay [1], the IC50, lay at 17.7 µM. Take `O=C(/C=C/c1ccccc1)c1ccc2c(c1)oc(=O)n2CN1CCN(Cc2ccccc2)CC1`: the IC50 in assay [2] is 29.5 µM; in assay [1], 9.4 µM. Taken in the same sequence, the figures for `O=C(/C=C/c1ccccc1)c1ccc2c(c1)oc(=O)n2CN1CCOCC1` were 31.7 µM and 7.4 µM. In the same order, the values of `CN(C)Cn1c(=O)oc2cc(C(=O)/C=C/c3ccccc3)ccc21` are 27.2 µM and 6.6 µM.

For `COc1ccc(/C=C/C(=O)c2ccc3c(c2)oc(=O)n3CN2CCN(c3ccccc3OC)CC2)cc1`, the result in assay [3] was Active. For the same compound, the IC50 in assay [2] came to 12.4 µM; in assay [1], 5.4 µM. In the same order, the values of `COc1ccc(/C=C/C(=O)c2ccc3c(c2)oc(=O)n3CN2CCSCC2)cc1` are “Active”, 21.2 µM and 6.1 µM. Take `COc1ccc(/C=C/C(=O)c2ccc3c(c2)oc(=O)n3CN2CCN(Cc3ccccc3)CC2)cc1`: the IC50 was 24.2 µM in assay [2] and 6.2 µM in assay [1]. Taken in the same sequence, the figures for `COc1ccc(/C=C/C(=O)c2ccc3c(c2)oc(=O)n3CN2CCOCC2)cc1` were 22.7 µM and 4.7 µM. Compound `COc1ccc(/C=C/C(=O)c2ccc3c(c2)oc(=O)n3CN2CCCCC2)cc1` showed an IC50 in assay [1] of 15.3 µM. That is a double-digit micromolar value. As for `COc1ccccc1N1CCN(Cn2c(=O)oc3cc(C(=O)/C=C/c4ccccc4)ccc32)CC1`, the results for the IC50 in assay [2] and in assay [1] were 30.1 µM and 9.2 µM, respectively.

On to `O=C(/C=C/c1ccccc1)c1ccc2c(c1)oc(=O)n2CN1CCCCC1`, for which the IC50 is 38.3 µM in assay [2] and 8.2 µM in assay [1]. Compound `O=C(/C=C/c1ccccc1)c1ccc2[nH]c(=O)oc2c1` returned a concentration for half-maximal inhibition (IC50) in assay [1] of 18.4 µM. On the same count and under the same terms, under `COc1ccc(/C=C/C(=O)c2ccc3[nH]c(=O)oc3c2)cc1` stands 9.2 µM. In the case of `COc1cc([C@@H]2c3cc4c(cc3[C@@H](O[C@@H]3O[C@@H]5CO[C@@H](C)O[C@H]5[C@H](O)[C@H]3O)[C@H]3COC(=O)[C@H]23)OCO4)cc(OC)c1O` [ETOPOSIDE], the IC50 in assay [2] stood at 3.1 µM; in assay [1] it was 0.9 µM. For the same compound, the outcome in assay [4] was Active. On to `O=C(/C=C/c1ccccc1)c1ccc2c(c1)oc(=O)n2CN1CCSCC1`, for which the results for the IC50 in assay [2] and in assay [1] were 42.2 µM and 7.9 µM, respectively.
